# Source: ChEMBL document CHEMBL4422685, “Design, synthesis and evaluation of a series of 5-methoxy-2,3-naphthalimide derivatives as AcrB inhibitors for the reversal of bacterial resistance” (Bioorg Med Chem Lett, 2019)
# Activity calls are given as the source filed them. The rule behind the calls is not given here.
# Key:
# [1] = target: T1, Multidrug efflux pump subunit AcrB (Escherichia coli (strain K12)) (UniProt P31224); test: Inhibition of AcrB in wild-type drug-resistant Escherichia coli BW2113 assessed as potentiation of chloramphenicol-induced antimicrobial activity by measuring chloramphenicol MIC at 16 ug/ml by checkerboard titration method (Rvb =16 ug/ml)
# T1 sequence (whole entry): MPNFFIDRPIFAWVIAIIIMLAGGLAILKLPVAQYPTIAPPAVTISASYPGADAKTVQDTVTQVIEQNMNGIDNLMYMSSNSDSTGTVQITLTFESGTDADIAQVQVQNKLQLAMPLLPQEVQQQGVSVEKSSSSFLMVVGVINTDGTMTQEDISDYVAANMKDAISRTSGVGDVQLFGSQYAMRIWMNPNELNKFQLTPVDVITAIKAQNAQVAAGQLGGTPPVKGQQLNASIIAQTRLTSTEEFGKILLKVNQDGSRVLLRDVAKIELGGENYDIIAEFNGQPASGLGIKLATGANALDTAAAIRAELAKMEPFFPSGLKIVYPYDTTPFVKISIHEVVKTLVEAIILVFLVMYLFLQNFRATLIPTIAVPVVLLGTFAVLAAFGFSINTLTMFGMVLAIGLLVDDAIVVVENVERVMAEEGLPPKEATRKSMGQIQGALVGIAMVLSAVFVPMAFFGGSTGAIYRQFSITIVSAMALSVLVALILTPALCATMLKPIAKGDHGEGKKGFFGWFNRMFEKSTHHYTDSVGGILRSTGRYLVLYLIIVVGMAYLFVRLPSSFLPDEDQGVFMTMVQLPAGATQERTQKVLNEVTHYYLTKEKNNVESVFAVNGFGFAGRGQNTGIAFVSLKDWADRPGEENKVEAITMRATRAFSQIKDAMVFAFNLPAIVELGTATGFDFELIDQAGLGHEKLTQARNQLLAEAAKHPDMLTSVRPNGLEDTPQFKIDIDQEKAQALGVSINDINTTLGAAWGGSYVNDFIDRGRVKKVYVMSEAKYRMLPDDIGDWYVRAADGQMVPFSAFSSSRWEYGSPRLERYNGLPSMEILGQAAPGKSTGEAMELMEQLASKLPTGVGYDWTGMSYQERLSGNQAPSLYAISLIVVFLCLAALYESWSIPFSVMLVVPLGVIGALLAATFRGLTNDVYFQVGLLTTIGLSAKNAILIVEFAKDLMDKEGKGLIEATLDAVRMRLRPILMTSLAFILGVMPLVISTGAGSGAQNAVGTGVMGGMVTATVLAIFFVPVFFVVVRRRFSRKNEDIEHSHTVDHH
# [2] = target: T1, Multidrug efflux pump subunit AcrB (Escherichia coli (strain K12)); test: Inhibition of AcrB in wild-type drug-resistant Escherichia coli […] assessed as potentiation of levofloxacin-induced antimicrobial activity by measuring levofloxacin MIC at 8 ug/ml by checkerboard titration method (reference value: 0.063 ug/ml)
# [3] = target: T1, Multidrug efflux pump subunit AcrB (Escherichia coli (strain K12)); test: Inhibition of AcrB in wild-type drug-resistant Escherichia coli […] assessed as potentiation of levofloxacin-induced antimicrobial activity by measuring levofloxacin MIC at 32 ug/ml by checkerboard titration method (reference value: 0.063 ug/ml)
# [4] = target: T1, Multidrug efflux pump subunit AcrB (Escherichia coli (strain K12)); test: Inhibition of AcrB in wild-type drug-resistant Escherichia coli […] assessed as potentiation of erythromycin-induced antimicrobial activity by measuring erythromycin MIC at 8 ug/ml by checkerboard titration method (reference value: 64 ug/ml)
# [5] = target: T1, Multidrug efflux pump subunit AcrB (Escherichia coli (strain K12)); test: Inhibition of AcrB in wild-type drug-resistant Escherichia coli […] assessed as potentiation of chloramphenicol-induced antimicrobial activity by measuring chloramphenicol MIC at 128 ug/ml by checkerboard titration method (Rvb =16 ug/ml)
# [6] = target: T1, Multidrug efflux pump subunit AcrB (Escherichia coli (strain K12)); test: Inhibition of AcrB in wild-type drug-resistant Escherichia coli […] assessed as potentiation of tetraphenyl phosphonium chloride-induced antimicrobial activity by measuring tetraphenyl phosphonium chloride MIC at 64 ug/ml by checkerboard titration method (reference value: 1024 ug/ml)
# [7] = tested on: Escherichia coli; test: Toxicity against AcrB deficient Escherichia coli AcrB lacking at 128 ug/ml; assay type: organism-based; conditions: in vivo
# In short: (§1)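 MIC determination against wild-type resistant E. coli BW25113 and an isogenic acrB-deleted strain; highest concentration tested 128 mg/L.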
# [8] = target: T1, Multidrug efflux pump subunit AcrB (Escherichia coli (strain K12)); test: Inhibition of AcrB in wild-type drug-resistant Escherichia coli […] assessed as potentiation of erythromycin-induced antimicrobial activity by measuring erythromycin MIC at 16 ug/ml by checkerboard titration method (reference value: 64 ug/ml)
# [9] = target: T1, Multidrug efflux pump subunit AcrB (Escherichia coli (strain K12)); test: Inhibition of AcrB in wild-type drug-resistant Escherichia coli […] assessed as potentiation of erythromycin-induced antimicrobial activity by measuring erythromycin MIC at 32 ug/ml by checkerboard titration method (reference value: 64 ug/ml)
# [10] = target: T1, Multidrug efflux pump subunit AcrB (Escherichia coli (strain K12)); test: Inhibition of AcrB in wild-type drug-resistant Escherichia coli […] assessed as potentiation of levofloxacin-induced antimicrobial activity by measuring levofloxacin MIC at 16 ug/ml by checkerboard titration method (reference value: 0.063 ug/ml)
# [11] = target: T1, Multidrug efflux pump subunit AcrB (Escherichia coli (strain K12)); test: Inhibition of AcrB in wild-type drug-resistant Escherichia coli […] assessed as potentiation of tetraphenyl phosphonium chloride-induced antimicrobial activity by measuring tetraphenyl phosphonium chloride MIC at 32 ug/ml by checkerboard titration method (reference value: 1024 ug/ml)
# [12] = target: T1, Multidrug efflux pump subunit AcrB (Escherichia coli (strain K12)); test: Inhibition of AcrB in wild-type drug-resistant Escherichia coli […] assessed as potentiation of chloramphenicol-induced antimicrobial activity by measuring chloramphenicol MIC at 64 ug/ml by checkerboard titration method (Rvb =16 ug/ml)
# [13] = target: T1, Multidrug efflux pump subunit AcrB (Escherichia coli (strain K12)); test: Inhibition of AcrB in wild-type drug-resistant Escherichia coli […] assessed as potentiation of chloramphenicol-induced antimicrobial activity by measuring chloramphenicol MIC at 8 ug/ml by checkerboard titration method (Rvb =16 ug/ml)
# [14] = target: T1, Multidrug efflux pump subunit AcrB (Escherichia coli (strain K12)); test: Inhibition of AcrB in wild-type drug-resistant Escherichia coli […] assessed as potentiation of levofloxacin-induced antimicrobial activity by measuring levofloxacin MIC at 64 ug/ml by checkerboard titration method (reference value: 0.063 ug/ml)
# [15] = target: T1, Multidrug efflux pump subunit AcrB (Escherichia coli (strain K12)); test: Inhibition of AcrB in wild-type drug-resistant Escherichia coli […] assessed as reduction in glucose-induced nile red efflux at 200 uM by fluorescence assay
# In short: (§2)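 E. coli cells (wild-type resistant with active pump, acrB-deleted, or wild-type plus compound) preloaded with Nile Red before fluorescence recording. Efflux triggered at 100 s by adding 0.2% glucose. Fluorescence traces followed; experiments with different cell batches on three different days.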
# [16] = target: T1, Multidrug efflux pump subunit AcrB (Escherichia coli (strain K12)); test: Inhibition of AcrB in wild-type drug-resistant Escherichia coli […] assessed as potentiation of tetraphenyl phosphonium chloride-induced antimicrobial activity by measuring tetraphenyl phosphonium chloride MIC at 8 ug/ml by checkerboard titration method (reference value: 1024 ug/ml)
# [17] = tested on: Escherichia coli; test: Induction of Escherichia coli outer membrane permeabilization assessed as increase in nitrocefin hydrolysis at 128 ug/ml by spectroscopic method; assay type: organism-based
# [18] = tested on: Escherichia coli; test: Toxicity against wild-type drug-resistant Escherichia coli […] at 128 ug/ml; assay type: organism-based; conditions: in vivo; in short: as §1
# [19] = target: T1, Multidrug efflux pump subunit AcrB (Escherichia coli (strain K12)); test: Inhibition of AcrB in wild-type drug-resistant Escherichia coli […] assessed as potentiation of chloramphenicol-induced antimicrobial activity by measuring chloramphenicol MIC at 32 ug/ml by checkerboard titration method (Rvb =16 ug/ml)
# [20] = target: T1, Multidrug efflux pump subunit AcrB (Escherichia coli (strain K12)); test: Inhibition of AcrB in wild-type drug-resistant Escherichia coli […] assessed as potentiation of tetraphenyl phosphonium chloride-induced antimicrobial activity by measuring tetraphenyl phosphonium chloride MIC at 128 ug/ml by checkerboard titration method (reference value: 1024 ug/ml)
# [21] = target: T1, Multidrug efflux pump subunit AcrB (Escherichia coli (strain K12)); test: Inhibition of AcrB in wild-type drug-resistant Escherichia coli […] assessed as reduction in glucose-induced nile red efflux at 500 uM by fluorescence assay; in short: as §2
# [22] = target: T1, Multidrug efflux pump subunit AcrB (Escherichia coli (strain K12)); test: Inhibition of AcrB in wild-type drug-resistant Escherichia coli […] assessed as potentiation of levofloxacin-induced antimicrobial activity by measuring levofloxacin MIC at 128 ug/ml by checkerboard titration method (reference value: 0.063 ug/ml)
# [23] = target: T1, Multidrug efflux pump subunit AcrB (Escherichia coli (strain K12)); test: Inhibition of AcrB in wild-type drug-resistant Escherichia coli […] assessed as potentiation of erythromycin-induced antimicrobial activity by measuring erythromycin MIC at 128 ug/ml by checkerboard titration method (reference value: 64 ug/ml)
# [24] = target: T1, Multidrug efflux pump subunit AcrB (Escherichia coli (strain K12)); test: Inhibition of AcrB in wild-type drug-resistant Escherichia coli […] assessed as potentiation of erythromycin-induced antimicrobial activity by measuring erythromycin MIC at 64 ug/ml by checkerboard titration method (reference value: 64 ug/ml)
# [25] = target: T1, Multidrug efflux pump subunit AcrB (Escherichia coli (strain K12)); test: Inhibition of AcrB in wild-type drug-resistant Escherichia coli […] assessed as potentiation of tetraphenyl phosphonium chloride-induced antimicrobial activity by measuring tetraphenyl phosphonium chloride MIC at 16 ug/ml by checkerboard titration method (reference value: 1024 ug/ml)
# [26] = tested on: Escherichia coli; test: Antimicrobial activity against AcrB deficient Escherichia coli; assay type: functional
# [27] = Solubility of the compound in DMSO; assay type: physicochemical
smiles,measurement,setting,value
COc1cccc2cc3c(cc12)C(=O)N(C(C)(C)C)C3=O,MIC,[1],16 µg/mL
same,MIC,[2],0.063 µg/mL
same,MIC,[3],0.063 µg/mL
same,MIC,[4],64 µg/mL
same,MIC,[5],16 µg/mL
same,MIC,[6],1020 µg/mL
same,Activity,[7],Non-Toxic
same,MIC,[8],64 µg/mL
same,MIC,[9],64 µg/mL
same,MIC,[10],0.063 µg/mL
same,MIC,[11],1020 µg/mL
same,MIC,[12],16 µg/mL
same,MIC,[13],16 µg/mL
same,MIC,[14],0.063 µg/mL
same,inhibition,[15],Active
same,MIC,[16],1020 µg/mL
same,Activity,[17],Non-Toxic
same,Activity,[18],Non-Toxic
same,MIC,[19],16 µg/mL
same,MIC,[20],512 µg/mL
same,inhibition,[21],100%
same,MIC,[22],0.063 µg/mL
same,MIC,[23],32 µg/mL
same,MIC,[24],32 µg/mL
same,MIC,[25],1020 µg/mL
[Cl-].c1ccc([P+](c2ccccc2)(c2ccccc2)c2ccccc2)cc1 [TETRAPHENYLPHOSPHONIUM CHLORIDE],MIC,[26],32 µg/mL
COc1cccc2cc3c(cc12)C(=O)N(CCc1ccccc1Cl)C3=O,solubility,[27],Insoluble
COc1cccc2cc3c(cc12)C(=O)N(c1ccccc1C(F)(F)F)C3=O,solubility,[27],Insoluble
COc1cccc2cc3c(cc12)C(=O)N(c1ccc(C(C)C)cc1)C3=O,solubility,[27],Insoluble
COc1cccc2cc3c(cc12)C(=O)N(c1cccc(C)c1)C3=O,solubility,[27],Insoluble
COc1cccc2cc3c(cc12)C(=O)N(Cc1ccc(F)cc1)C3=O,solubility,[27],Insoluble
COc1cccc(N2C(=O)c3cc4cccc(OC)c4cc3C2=O)c1,solubility,[27],Insoluble
COc1cccc2cc3c(cc12)C(=O)N(Cc1ccc(C)cc1)C3=O,solubility,[27],Insoluble
CCc1ccc(N2C(=O)c3cc4cccc(OC)c4cc3C2=O)cc1,solubility,[27],Insoluble
COc1cccc2cc3c(cc12)C(=O)N(Cc1ccccc1Cl)C3=O,MIC,[1],16 µg/mL
same,MIC,[2],0.063 µg/mL
same,MIC,[3],0.063 µg/mL
same,MIC,[4],64 µg/mL
same,MIC,[5],16 µg/mL
same,MIC,[6],1020 µg/mL
same,Activity,[7],Non-Toxic
same,MIC,[8],64 µg/mL
same,MIC,[9],64 µg/mL
same,MIC,[10],0.063 µg/mL
same,MIC,[11],1020 µg/mL
same,MIC,[12],16 µg/mL
same,MIC,[13],16 µg/mL
same,MIC,[14],0.063 µg/mL
same,MIC,[16],1020 µg/mL
same,Activity,[18],Non-Toxic
same,MIC,[19],16 µg/mL
same,MIC,[20],512 µg/mL
same,MIC,[22],0.063 µg/mL
same,MIC,[23],32 µg/mL
same,MIC,[24],64 µg/mL
same,MIC,[25],1020 µg/mL
CC[C@H]1OC(=O)[C@H](C)[C@@H](O[C@H]2C[C@@](C)(OC)[C@@H](O)[C@H](C)O2)[C@H](C)[C@@H](O[C@@H]2O[C@H](C)C[C@H](N(C)C)[C@H]2O)[C@](C)(O)C[C@@H](C)C(=O)[C@H](C)[C@@H](O)[C@]1(C)O [ERYTHROMYCIN],MIC,[26],64 µg/mL
C[C@H]1COc2c(N3CCN(C)CC3)c(F)cc3c(=O)c(C(=O)O)cn1c23.C[C@H]1COc2c(N3CCN(C)CC3)c(F)cc3c(=O)c(C(=O)O)cn1c23.O [LEVOFLOXACIN],MIC,[26],0.0039 µg/mL
COc1cccc2cc3c(cc12)C(=O)N(CCc1ccc(F)cc1)C3=O,solubility,[27],Insoluble
COc1cccc2cc3c(cc12)C(=O)N(Cc1ccc(Cl)cc1)C3=O,solubility,[27],Insoluble
COc1ccccc1N1C(=O)c2cc3cccc(OC)c3cc2C1=O,solubility,[27],Insoluble
CCCCc1ccc(N2C(=O)c3cc4cccc(OC)c4cc3C2=O)cc1,solubility,[27],Insoluble
